Experimental data from ChEMBL document CHEMBL3259627, “Allosteric inhibition of human factor XIa: discovery of monosulfated benzofurans as a class of promising inhibitors” (J Med Chem, 2014).
Active and inactive are the calls of the source. The rule behind the calls is not given here.

Columns and labels:
Coagulation factor XI [1] = molecular target: T1, Coagulation factor XI (Homo sapiens, UniProt P03951); test: Activation of full-length human factor-11a-mediated S-2366 hydrolysis at 300 uM preincubated for 10 mins followed by substrate addition by spectrophotometric analysis relative to control; design: scale not given: the % may be the effect or the level left
T1 sequence (P03951 19-387 limits assumed): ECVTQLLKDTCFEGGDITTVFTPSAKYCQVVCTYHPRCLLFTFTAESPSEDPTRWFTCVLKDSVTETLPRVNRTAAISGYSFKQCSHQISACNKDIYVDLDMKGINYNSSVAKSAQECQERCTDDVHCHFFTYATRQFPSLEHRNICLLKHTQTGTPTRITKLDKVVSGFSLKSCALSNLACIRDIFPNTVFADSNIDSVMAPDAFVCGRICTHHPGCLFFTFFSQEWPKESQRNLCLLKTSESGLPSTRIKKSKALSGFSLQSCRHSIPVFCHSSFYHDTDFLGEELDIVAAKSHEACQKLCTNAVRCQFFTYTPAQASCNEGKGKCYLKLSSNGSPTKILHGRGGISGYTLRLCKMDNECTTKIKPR
T1 sequence (P03951 388-625 limits assumed): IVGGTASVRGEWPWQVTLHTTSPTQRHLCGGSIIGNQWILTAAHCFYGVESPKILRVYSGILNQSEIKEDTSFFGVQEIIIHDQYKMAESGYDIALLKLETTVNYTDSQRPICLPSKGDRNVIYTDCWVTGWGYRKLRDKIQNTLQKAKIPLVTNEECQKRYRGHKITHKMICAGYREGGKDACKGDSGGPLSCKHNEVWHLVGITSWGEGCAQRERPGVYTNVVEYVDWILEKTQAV
In short: (§1)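 Single-point screen: inhibitor (300 μM final) incubated with fXIa (0.765 nM final) in 0.05 M Tris-HCl pH 7.4, 0.15 M NaCl, 0.1% PEG8000, 0.02% Tween80, 10 min at 37 °C. S-2366 then added (330 μM final) and the initial rate taken from A405 rise (<10% conversion). Residual activity (%) is the rate ratio with versus without inhibitor. At least duplicate; mean ± SD.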

Coagulation factor XI [2] = molecular target: T1, Coagulation factor XI; test: Inhibition of full-length human factor-11a-mediated S-2366 hydrolysis assessed as reduction in residual activity at 300 uM preincubated for 10 mins followed by substrate addition by spectrophotometric analysis relative to control; in short: as §1
Coagulation factor XI [3] = molecular target: T1, Coagulation factor XI; test: Inhibition of full-length human factor-11a-mediated S-2366 hydrolysis preincubated for 10 mins followed by substrate addition by spectrophotometric analysis relative to control
In short: (§2)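 Dose-response run in the same Tris pH 7.4 buffer with NaCl, PEG8000 and Tween80. Serial 2/3 or 5/6 inhibitor dilutions were preincubated 10 min at 37 °C with fXIa (0.765 nM final). S-2366 was then added (330 μM final) and the initial A405 rate read. Residual activity versus log[I] was fitted to a logistic equation for IC50, Hill slope, YM and Y0. At least two measurements; ± SD.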

Coagulation factor XI [4] = molecular target: T1, Coagulation factor XI; test: Inhibition of full-length human factor-11a-mediated S-2366 hydrolysis preincubated for 10 mins followed by substrate addition by spectrophotometric analysis; in short: as §2
Coagulation factor XI [5] = molecular target: T1, Coagulation factor XI; test: Binding affinity to fluorescein-EGR-labeled human factor-11a by fluorescence spectroscopic analysis
In short: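 fXIa active-site labeled with fluorescein-EGR (74 nM) in Tris pH 7.4 buffer without Tween80 at 37 °C. Excitation at 480 nm, emission recorded at 522 nm during ligand titration. ΔF/F0 versus ligand concentration was fitted to a quadratic binding equation to give the dissociation constant.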

Coagulation factor XI [6] = molecular target: T1, Coagulation factor XI; test: Inhibition of full-length human factor-11a-mediated S-2366 hydrolysis at 300 uM preincubated for 10 mins followed by substrate addition by spectrophotometric analysis relative to control; in short: as §1
Coagulation factor XI [7] = molecular target: T1, Coagulation factor XI; test: Inhibition of human factor-11a catalytic domain-mediated S-2366 hydrolysis preincubated for 10 mins followed by substrate addition by spectrophotometric analysis
In short: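 Recombinant fXIa catalytic domain (0.765 nM final) in 0.05 M Tris-HCl pH 7.4, 0.15 M NaCl, 0.1% PEG8000, 0.02% Tween80. Incubated 10 min at 37 °C with serial inhibitor dilutions (2/3 or 5/6 decrements), then S-2366 added to 330 μM final. Initial A405 rate gives residual activity; IC50 from logistic fit versus log[I]; at least two measurements.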

Coagulation factor XI [8] = molecular target: T1, Coagulation factor XI

| SMILES | Activity (Coagulation factor XI [2]) | Efficacy (Coagulation factor XI [3]) | IC50 (Coagulation factor XI [4]) | further results |
| --- | --- | --- | --- | --- |
| CCOC(=O)C1Cc2cc(OS(=O)(=O)O)c(OS(=O)(=O)O)cc2CN1C(=O)c1ccc(OS(=O)(=O)O)c(OS(=O)(=O)O)c1 (stereo unspecified) |  |  |  | Activity (Coagulation factor XI [1]): 20% |
| CCOC(=O)c1c(C)oc2cc(OC)c(OCc3oc4cc(OC)c(OCc5oc6cc(OC)c(OCc7oc8cc(OC)c(OS(=O)(=O)O)cc8c7C(=O)OCC)cc6c5C(=O)OCC)cc4c3C(=O)OCC)cc12 | > 50% | 100% | 99 µM |  |
| CCOC(=O)c1c(C)oc2cc(OC)c(OCc3oc4cc(OCC)c(OS(=O)(=O)O)cc4c3C(=O)OCC)cc12 | > 50% | 100% | 7.5 µM | Kd (Coagulation factor XI [5]): 4.5 µM |
| COC(=O)c1c(C)oc2cc(OC)c(OCc3oc4cc(OC)c(OS(=O)(=O)O)cc4c3C(=O)OC)cc12 | > 50% | 100% | 9.7 µM |  |
| CCOC(=O)c1c(C)oc2cc(OC)c(OCc3oc4cc(OC)c(OCc5oc6cc(OC)c(OS(=O)(=O)O)cc6c5C(=O)OCC)cc4c3C(=O)OCC)cc12 | > 50% | 100% | 6.4 µM |  |
| CCOC(=O)c1c(C)oc2cc(OC)c(OCc3oc4cc(OC)c(OCc5oc6cc(OC(C)C)c(OS(=O)(=O)O)cc6c5C(=O)OCC)cc4c3C(=O)OCC)cc12 | > 50% | 100% | 47.2 µM |  |
| CCOC(=O)c1c(C)oc2cc(OC)c(OCc3oc4cc(OC)c(OCc5oc6cc(OS(=O)(=O)O)c(OC)cc6c5C(=O)OCC)cc4c3C(=O)OCC)cc12 |  |  |  | inhibition (Coagulation factor XI [6]): inactive |
| CCOC(=O)c1c(C)oc2cc(OC)c(OCc3oc4cc(OC)c(OCc5oc6cc(OCC)c(OS(=O)(=O)O)cc6c5C(=O)OCC)cc4c3C(=O)OCC)cc12 | > 50% | 100% | 0.82 µM | IC50 (Coagulation factor XI [7]): 49 µM; Kd (Coagulation factor XI [5]): 1.2 µM; KSV (Coagulation factor XI [8]): 2.3 |
| CCOC(=O)c1c(COc2cc3c(C(=O)O)c(C)oc3cc2OC)oc2cc(OC)c(OCc3oc4cc(OC)c(OS(=O)(=O)O)cc4c3C(=O)OCC)cc12 | > 50% | 100% | 29.9 µM |  |
| CCOC(=O)c1c(C)oc2cc(OC)c(OCc3oc4cc(OC)c(OCc5oc6cc(OC)c(OS(=O)(=O)O)cc6c5C(=O)OC)cc4c3C(=O)OCC)cc12 | > 50% | 100% | 14.9 µM |  |
| CCOC(=O)c1c(COc2cc3c(C(=O)OCC)c(COc4cc5c(C(=O)O)c(C)oc5cc4OC)oc3cc2OC)oc2cc(OC)c(O)cc12 |  | 100% | 384 µM | inhibition (Coagulation factor XI [6]): 50% |
| O=C(Nc1ccc(OS(=O)(=O)O)cc1)c1cccc(N2C(=O)c3ccc(C(=O)Nc4ccc(OS(=O)(=O)O)cc4)cc3C2=O)c1 | > 50% | 100% | 122 µM |  |
| O=C(c1cc(OS(=O)(=O)O)cc(OS(=O)(=O)O)c1)N1CCc2cc(OS(=O)(=O)O)c(OS(=O)(=O)O)cc2C1 |  |  |  | Activity (Coagulation factor XI [1]): 20% |
| CCOC(=O)c1c(C)oc2cc(OCc3oc4cc(OC)c(OS(=O)(=O)O)cc4c3C(=O)OCC)c(OC)cc12 |  |  |  | inhibition (Coagulation factor XI [6]): inactive |
| N#Cc1c(SCC(=O)c2cccc(OS(=O)(=O)O)c2OS(=O)(=O)O)nc([N+](=O)[O-])c(C#N)c1-c1ccc(Oc2ccccc2)cc1 | > 50% | 100% | 109 µM |  |
| O=C(O)C1Cc2cc(OS(=O)(=O)O)c(OS(=O)(=O)O)cc2CN1C(=O)c1cc(OS(=O)(=O)O)c(OS(=O)(=O)O)c(OS(=O)(=O)O)c1 (stereo unspecified) |  |  |  | Activity (Coagulation factor XI [1]): 20% |
| O=C(c1cc(OS(=O)(=O)O)c(OS(=O)(=O)O)c(OS(=O)(=O)O)c1)N1CCc2cc(OS(=O)(=O)O)c(OS(=O)(=O)O)cc2C1 |  |  |  | Activity (Coagulation factor XI [1]): 20% |
| C=CCOC(=O)c1c(C)oc2cc(OC)c(OCc3oc4cc(OC)c(OCc5oc6cc(OC)c(OS(=O)(=O)O)cc6c5C(=O)OCC)cc4c3C(=O)OCC)cc12 | > 50% | 100% | 29.9 µM |  |
